In ChEMBL document CHEMBL1137994, “Bis[3-(4'-substituted phenyl)prop-2-ene]disulfides as a new class of antihyperlipidemic compounds” (2004):

Key:
[1] = biological target: T1, 3-hydroxy-3-methylglutaryl-coenzyme A reductase (Rattus norvegicus) (UniProt P51639); experiment: Ratio of HMG-CoA reductase to mevalinate
T1 sequence (whole entry): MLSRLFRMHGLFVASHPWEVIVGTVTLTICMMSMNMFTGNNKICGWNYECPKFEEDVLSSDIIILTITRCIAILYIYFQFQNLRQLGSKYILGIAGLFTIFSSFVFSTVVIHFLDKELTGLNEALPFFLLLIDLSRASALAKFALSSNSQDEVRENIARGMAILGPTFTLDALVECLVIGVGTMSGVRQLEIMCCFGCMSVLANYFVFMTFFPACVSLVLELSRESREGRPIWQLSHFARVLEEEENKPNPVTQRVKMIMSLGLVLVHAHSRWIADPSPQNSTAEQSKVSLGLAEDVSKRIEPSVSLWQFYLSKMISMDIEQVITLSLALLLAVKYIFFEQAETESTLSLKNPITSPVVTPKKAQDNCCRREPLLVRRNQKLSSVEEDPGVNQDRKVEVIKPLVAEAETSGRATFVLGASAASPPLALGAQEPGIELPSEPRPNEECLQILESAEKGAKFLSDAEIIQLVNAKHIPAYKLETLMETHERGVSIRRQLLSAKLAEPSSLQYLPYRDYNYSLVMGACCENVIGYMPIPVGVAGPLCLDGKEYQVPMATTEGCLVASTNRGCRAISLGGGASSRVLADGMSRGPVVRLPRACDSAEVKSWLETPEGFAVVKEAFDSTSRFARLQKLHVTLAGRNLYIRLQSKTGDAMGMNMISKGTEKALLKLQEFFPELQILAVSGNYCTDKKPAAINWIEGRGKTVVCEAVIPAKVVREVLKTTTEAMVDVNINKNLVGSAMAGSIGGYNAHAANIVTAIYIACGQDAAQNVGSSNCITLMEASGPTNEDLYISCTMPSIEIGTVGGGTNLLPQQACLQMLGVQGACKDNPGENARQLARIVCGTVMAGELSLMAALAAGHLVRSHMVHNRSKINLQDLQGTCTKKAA
Method in brief: (§1)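 Male Wistar rats, six per group, received a 5% cholesterol diet for 1 week plus an oral 20 mg/kg bwt dose given as a suspension in water. The experiment was run three times. Hepatic HMG-CoA reductase activity was determined by the Venugopala Rao method and expressed as the HMG-CoA/mevalonate ratio.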

[2] = biological target: T1, 3-hydroxy-3-methylglutaryl-coenzyme A reductase (Rattus norvegicus); experiment: Percent decrease in HMG-CoA reductase activity in rat; method in brief: as §1
Rattus norvegicus [3] = experiment: Percent decrease in weight of serum cholesterol after treatment with compound at 20 mg/kg dose for seven days; assay type: functional
Method in brief: (§2)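 Male Wistar rats, six per group, were fed a 5% cholesterol diet for 1 week. They were dosed orally at the same time with 20 mg/kg bwt as a suspension in water, and the experiment was run three times. Serum and liver cholesterol were measured by the Zlatkis method, and liver triglyceride by the Van Handel–Zilversmit method, on about 1 g of saline-washed tissue.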

Rattus norvegicus [4] = experiment: Percent decrease in weight of triglyceride in liver wet tissue after treatment with compound at 20 mg/kg dose for seven days; assay type: functional; method in brief: as §2
Rattus norvegicus [5] = experiment: Alanine transferase (GPT) enzyme level in serum upon single dose administration was determined as measure of hepatotoxicity; Normal range = 18-30 IU; assay type: functional
Method in brief: (§3)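 Oral dosing of the compounds as aqueous suspensions, given either as a single dose or as five doses. Hepatotoxicity was assessed from serum alanine transferase and aspartate transferase (IU) and alkaline phosphatase (KA units). Each marker was set against the normal ranges listed.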

Rattus norvegicus [6] = experiment: Alkaline phosphatase enzyme level in serum upon single dose administration was determined as measure of hepatotoxicity; Normal range = 14-32 KA units; assay type: functional; method in brief: as §3
Rattus norvegicus [7] = experiment: Alanine transferase (GPT) enzyme level in serum upon administration of five doses was determined as measure of hepatotoxicity; Normal range = 18-30 IU; assay type: functional; method in brief: as §3
Rattus norvegicus [8] = experiment: Aspartate transferase (GOT) enzyme level in serum upon single dose administration was determined as measure of hepatotoxicity; Normal range = 46-81 IU; assay type: functional; method in brief: as §3
Rattus norvegicus [9] = experiment: Weight of serum cholesterol after treatment with compound at 20 mg/kg dose for seven days; assay type: functional
Method in brief: (§4)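 Male Wistar rats, six per group, were fed a 5% cholesterol diet for one week while receiving compound at 20 mg/kgbwt orally as a suspension in water. Serum was separated, and about 1 g of liver, washed in ice-cold 0.85% NaCl, was taken for lipids. Cholesterol was measured by the Zlatkis method and liver triglyceride by the Van Handel–Zilversmit method. The run was repeated three times; values are mean ± SE.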

Rattus norvegicus [10] = experiment: Weight of cholesterol in liver wet tissue after treatment with compound at 20 mg/kg dose for seven days; assay type: functional; method in brief: as §4
Rattus norvegicus [11] = experiment: Weight of triglyceride in liver wet tissue after treatment with compound at 20 mg/kg dose for seven days; assay type: functional; method in brief: as §4
Rattus norvegicus [12] = experiment: Percent decrease in weight of cholesterol in liver wet tissue after treatment with compound at 20 mg/kg dose for seven days; assay type: functional; method in brief: as §2
Rattus norvegicus [13] = experiment: Creatinine level in serum upon single dose administration was determined as measure of nephrotoxicity; Normal range = 0.20-0.80 mg/dL; assay type: functional, organism-based
Method in brief: (§5)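 Nephrotoxicity was assessed after a single dose of compound by measuring serum blood urea nitrogen and creatinine in mg/dL by cited methods. Values are mean ± SE against a normal range.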

Rattus norvegicus [14] = experiment: Creatinine level in serum upon administration of five doses was determined as measure of nephrotoxicity; Normal range = 0.20-0.80 mg/dL; assay type: functional, organism-based
Method in brief: (§6)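 Nephrotoxicity was assessed after five doses of compound by measuring serum blood urea nitrogen and creatinine in mg/dL by cited methods. Values are mean ± SE against a normal range.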

Rattus norvegicus [15] = experiment: Blood urea nitrogen level in serum upon single dose administration was determined as measure of nephrotoxicity; Normal range = 5-29 mg/dL; assay type: functional, organism-based; method in brief: as §5
Rattus norvegicus [16] = experiment: Blood urea nitrogen level in serum upon administration of five doses was determined as measure of nephrotoxicity; Normal range = 5-29 mg/dL; assay type: functional, organism-based; method in brief: as §6
Rattus norvegicus [17] = experiment: Alkaline phosphatase enzyme level in serum upon administration of five doses was determined as measure of hepatotoxicity; Normal range = 14-32 KA units; assay type: functional; method in brief: as §3
Rattus norvegicus [18] = experiment: Aspartate transferase (GOT) enzyme level in serum upon administration of five doses was determined as measure of hepatotoxicity; Normal range = 46-81 IU; assay type: functional; method in brief: as §3
Rattus norvegicus [19] = experiment: Alkaline phosphatase enzyme level upon single dose administration was determined as measure of hepatotoxicity; Normal range = 14-32 KA units; assay type: functional; method in brief: as §3

Row | SMILES | Ratio [1] | Decrease [2] [%] | Decrease (Rattus norvegicus [3]) [%] | Decrease (Rattus norvegicus [4]) [%] | Activity (Rattus norvegicus [5]) [IU] | Activity (Rattus norvegicus [6]) [KA Units] | Activity (Rattus norvegicus [7]) [IU] | Activity (Rattus norvegicus [8]) [IU] | Weight (Rattus norvegicus [9]) [mg/dL] | Weight (Rattus norvegicus [10]) [mg/g] | Weight (Rattus norvegicus [11]) [mg/g] | Decrease (Rattus norvegicus [12]) [%] | Level (Rattus norvegicus [13]) [mg/dL] | Level (Rattus norvegicus [14]) [mg/dL] | Level (Rattus norvegicus [15]) [mg/dL] | Level (Rattus norvegicus [16]) [mg/dL] | Activity (Rattus norvegicus [17]) [KA Units] | Activity (Rattus norvegicus [18]) [IU] | Activity (Rattus norvegicus [19]) [KA Units]
1 | Nc1ccc(/C=C/CSSC/C=C/c2ccc(N)cc2)cc1 | 1.74 | 7.5 | 5.5 | 6.71 | 26.5 | 40.6 | 21 | 51.5 | 59.76 | 4.81 | 14.6 | 3.13 | 0.55 | 0.84 | 13 | 14.6 | 46.9 | 37 | 
2 | CC[C@H](C)C(=O)O[C@H]1C[C@@H](C)C=C2C=C[C@H](C)[C@H](CC[C@@H]3C[C@@H](O)CC(=O)O3)[C@H]21 [LOVASTATIN] | 2.2 | 35.4 | 31.2 | 36.91 |  |  |  |  | 43.5 | 2.84 | 9.86 | 42.3 |  |  |  |  |  |  | 
3 | O=[N+]([O-])c1ccc(/C=C/CSSC/C=C/c2ccc([N+](=O)[O-])cc2)cc1 | 2.53 | 55.7 | 30.2 | 9.21 | 21 | 29.5 | 15.5 | 51 | 44.15 | 3.15 | 14.8 | 36.5 | 0.4 | 0.8 | 7.65 | 6.48 | 48 | 49 | 
4 | COc1ccc(/C=C/CSSC/C=C/c2ccc(OC)cc2)cc1 | 1.68 | 3.69 | 2.05 | 4.91 | 26.5 |  | 23 | 49 | 61.95 | 4.9 | 14.8 | 1.2 | 0.59 | 0.49 | 7.43 | 8.48 | 25.2 | 29.5 | 45.6
5 | O=C(O)c1ccc(/C=C/CSSC/C=C/c2ccc(C(=O)O)cc2)cc1 | 2.02 | 24.2 | 7.01 | 8.28 | 25 | 31 | 28 | 53 | 58.82 | 4.3 | 14.3 | 13.3 | 0.61 | 0.7 | 20.2 | 17.4 | 32.8 | 56 | 
6 | C(=C\c1ccccc1)/CSSC/C=C/c1ccccc1 | 1.72 | 5.9 | 3.63 | 4.9 | 17.5 | 34 | 27 | 51 | 60.95 | 4.86 | 14.2 | 2 | 0.58 | 0.57 | 12.4 | 7.37 | 33.6 | 39 | 
7 | C=CCS[S+]([O-])CC=C (stereo unspecified) [ALLICIN] | 2.07 | 27.6 | 20.5 | 39.6 |  |  |  |  | 50.25 | 3.59 | 9.44 | 27.6 |  |  |  |  |  |  | 
